In ChEMBL document CHEMBL3046413, “Synthesis and insecticidal activity of some novel fraxinellone-based esters” (2012):

Columns and labels:
Assay type in all cases: functional
Mythimna separata [1] = assay: Insecticidal activity against Mythimna separata (Oriental armyworm) in wheat leaves assessed as mortality rate at 1 mg/mL at 25 degC measured after 35 days by leaf-dipping method relative to control; conditions: 840 h
Method in brief: (§1)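 Leaf-dipping assay on pre-third-instar M. separata larvae. Compounds dissolved in acetone at 1 mg/mL; fresh wheat leaves dipped 3 s, then air-dried. Acetone-treated leaves served as control. 30 larvae per compound in groups of 10 per dish, with treated leaves replenished when consumed. After 48 h, larvae were switched to untreated fresh leaves. Corrected mortality = (T − C) × 100/(1 − C); three replicates.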

Mythimna separata [2] = assay: Insecticidal activity against Mythimna separata (Oriental armyworm) in wheat leaves assessed as mortality rate at 1 mg/mL at 25 degC measured after 25 days by leaf-dipping method relative to control; conditions: 600 h; method in brief: as §1
Mythimna separata [3] = assay: Insecticidal activity against Mythimna separata (Oriental armyworm) in wheat leaves assessed as mortality rate at 1 mg/mL at 25 degC measured after 10 days by leaf-dipping method relative to control; conditions: 240 h; method in brief: as §1

| Structure (SMILES) | mortality at 1000 µg/mL (Mythimna separata [1]) [%] | mortality at 1000 µg/mL (Mythimna separata [2]) [%] | mortality at 1000 µg/mL (Mythimna separata [3]) [%] |
| --- | --- | --- | --- |
| CC1=C2C(=O)O[C@@H](c3ccoc3)[C@]2(C)CC[C@H]1OC(=O)COc1cccc2cccnc12 | 51.9 | 37 | 13.8 |
| COc1cccc2ccc(C(=O)O[C@@H]3CC[C@]4(C)C(=C3C)C(=O)O[C@H]4c3ccoc3)nc12 | 63 | 48.1 | 20.7 |
| CCCCCCCC(=O)OCC1=C2C(=O)O[C@@H](c3ccoc3)[C@]2(C)CCC1 | 33.3 | 25.9 | 6.9 |
| C[C@@]12CCCC(COC(=O)Cc3ccccc3)=C1C(=O)O[C@H]2c1ccoc1 | 44.4 | 33.3 | 27.6 |
| C[C@@]12CCCC(COC(=O)Cc3cccc4ccccc34)=C1C(=O)O[C@H]2c1ccoc1 | 48.1 | 33.3 | 20.7 |
| C[C@@]12CCCC(COC(=O)c3ccccc3)=C1C(=O)O[C@H]2c1ccoc1 | 29.6 | 29.6 | 17.2 |
| Cc1ccc(C(=O)OCC2=C3C(=O)O[C@@H](c4ccoc4)[C@]3(C)CCC2)cc1 | 29.6 | 29.6 | 17.2 |
| C[C@@]12CCCC(COC(=O)c3ccc(F)cc3)=C1C(=O)O[C@H]2c1ccoc1 | 51.9 | 40.7 | 10.3 |
| C[C@@]12CCCC(COC(=O)c3cccc(F)c3)=C1C(=O)O[C@H]2c1ccoc1 | 55.6 | 51.9 | 24.1 |
| C[C@@]12CCCC(COC(=O)c3ccc(Cl)cc3)=C1C(=O)O[C@H]2c1ccoc1 | 40.7 | 25.9 | 6.9 |
| C[C@@]12CCCC(COC(=O)c3cccc(Br)c3)=C1C(=O)O[C@H]2c1ccoc1 | 33.3 | 25.9 | 13.8 |
| C[C@@]12CCCC(COC(=O)c3ccc(Br)cc3)=C1C(=O)O[C@H]2c1ccoc1 | 33.3 | 29.6 | 24.1 |
| C[C@@]12CCCC(COC(=O)c3cccc([N+](=O)[O-])c3)=C1C(=O)O[C@H]2c1ccoc1 | 44.4 | 29.6 | 24.1 |
| C[C@@]12CCCC(COC(=O)c3ccc([N+](=O)[O-])cc3)=C1C(=O)O[C@H]2c1ccoc1 | 40.7 | 33.3 | 13.8 |
| C[C@@]12CCCC(COC(=O)c3ccc(C#N)cc3)=C1C(=O)O[C@H]2c1ccoc1 | 44.4 | 25.9 | 6.9 |
| C[C@@]12CCCC(COC(=O)c3cccnc3)=C1C(=O)O[C@H]2c1ccoc1 | 51.9 | 44.4 | 27.6 |
| C[C@@]12CCCC(COC(=O)c3ccncc3)=C1C(=O)O[C@H]2c1ccoc1 | 59.3 | 48.1 | 24.1 |
| C[C@@]12CCCC(CO)=C1C(=O)O[C@H]2c1ccoc1 | 40.7 | 29.6 | 10.3 |
| CCCCCCCC(=O)O[C@@H]1CC[C@]2(C)C(=C1C)C(=O)O[C@H]2c1ccoc1 | 48.1 | 33.3 | 10.3 |

| Structure (SMILES) | mortality at 1000 µg/mL (Mythimna separata [1]) [%] | mortality at 1000 µg/mL (Mythimna separata [2]) [%] | mortality at 1000 µg/mL (Mythimna separata [3]) [%] |
| --- | --- | --- | --- |
| CCCCCCCCCCC(=O)O[C@@H]1CC[C@]2(C)C(=C1C)C(=O)O[C@H]2c1ccoc1 | 48.1 | 40.7 | 20.7 |
| CC1=C2C(=O)O[C@@H](c3ccoc3)[C@]2(C)CC[C@H]1OC(=O)Cc1ccccc1 | 44.4 | 37 | 31 |
| CC1=C2C(=O)O[C@@H](c3ccoc3)[C@]2(C)CC[C@H]1OC(=O)Cc1cccc2ccccc12 | 51.9 | 29.6 | 10.3 |
| CC1=C2C(=O)O[C@@H](c3ccoc3)[C@]2(C)CC[C@H]1OC(=O)c1ccccc1 | 44.4 | 44.4 | 41.4 |
| CC1=C2C(=O)O[C@@H](c3ccoc3)[C@]2(C)CC[C@H]1OC(=O)c1ccc(C)cc1 | 40.7 | 40.7 | 24.1 |
| CC1=C2C(=O)O[C@@H](c3ccoc3)[C@]2(C)CC[C@H]1OC(=O)c1ccc(F)cc1 | 63 | 51.9 | 24.1 |
| CC1=C2C(=O)O[C@@H](c3ccoc3)[C@]2(C)CC[C@H]1OC(=O)c1cccc(F)c1 | 44.4 | 29.6 | 24.1 |
| CC1=C2C(=O)O[C@@H](c3ccoc3)[C@]2(C)CC[C@H]1OC(=O)c1ccc(Cl)cc1 | 40.7 | 33.3 | 20.7 |
| CC1=C2C(=O)O[C@@H](c3ccoc3)[C@]2(C)CC[C@H]1OC(=O)c1cccc(Br)c1 | 44.4 | 40.7 | 20.7 |
| CC1=C2C(=O)O[C@@H](c3ccoc3)[C@]2(C)CC[C@H]1OC(=O)c1ccc(Br)cc1 | 37 | 25.9 | 24.1 |
| CC1=C2C(=O)O[C@@H](c3ccoc3)[C@]2(C)CC[C@H]1OC(=O)c1cccc([N+](=O)[O-])c1 | 48.1 | 40.7 | 10.3 |
| CC1=C2C(=O)O[C@@H](c3ccoc3)[C@]2(C)CC[C@H]1OC(=O)c1ccc([N+](=O)[O-])cc1 | 51.9 | 40.7 | 27.6 |
| CC1=C2C(=O)O[C@@H](c3ccoc3)[C@]2(C)CC[C@H]1OC(=O)c1ccc(C#N)cc1 | 55.6 | 48.1 | 20.7 |
| CC1=C2C(=O)O[C@@H](c3ccoc3)[C@]2(C)CC[C@H]1OC(=O)c1cccnc1 | 55.6 | 40.7 | 20.7 |
| CC1=C2C(=O)O[C@@H](c3ccoc3)[C@]2(C)CC[C@H]1OC(=O)c1ccncc1 | 66.7 | 48.1 | 24.1 |
| CC1=C2C(=O)O[C@@H](c3ccoc3)[C@]2(C)CC[C@H]1OC(=O)c1ccco1 | 51.9 | 40.7 | 31 |
| CC1=C2C(=O)O[C@@H](c3ccoc3)[C@]2(C)CC[C@H]1O [4ALPHA-HYDROXYFRAXINELLONE] | 48.1 | 37 | 20.7 |
| CC1=C2C(=O)O[C@@H](c3ccoc3)[C@]2(C)CCC1 [FRAXINELLONE] | 44.4 | 33.3 | 20.7 |
| CC(=O)O[C@@H]1C[C@H](O)[C@@]23CO[C@@H](O)[C@]1(C)[C@@H]2C[C@@H](O)[C@]1(C)[C@@H]3C(=O)[C@H](OC(C)=O)[C@@]2(C)[C@H](c3ccoc3)C[C@H]3O[C@]321 [TOOSENDANIN] | 48.1 | 33.3 | 27.6 |
